ChEMBL document CHEMBL5236602, “Synthesis and Characterization of NUC-7738, an Aryloxy Phosphoramidate of 3'-Deoxyadenosine, as a Potential Anticancer Agent” (J Med Chem, 2022)
Calls of active or inactive are those of the source. The calls are words filed in the database; no cut-off is given here.

Experiments:
HepG2 = experiment: Cytotoxicity against human HepG2 cells assessed as cell death incubated for 72 hrs by MTS assay; format: functional; settings: read-out: LC50 (the source's name)
How it was run: (§1)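 Contracted MTS assay. Cells seeded the day before treatment and exposed 72 h to nine serial concentrations (3.16-fold steps, top 198 μM), tested in duplicate. MTS added, then 4 h at 37 °C and absorbance read. LC50 is the concentration killing 50% of cells. MI% is the maximum inhibition over the tested range.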

Jurkat [1] = experiment: Cytotoxicity against human Jurkat cells assessed as cell death incubated for 72 hrs by MTS assay; format: functional; settings: read-out: LC50 (the source's name); how it was run: as §1
MV4-11 [2] = experiment: Cytotoxicity against human MV4-11 cells assessed as maximum cell growth inhibition incubated for 72 hrs by MTS assay relative to control; format: functional
How it was run: (§2)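 Cells from the 20-line panel were seeded the day before dosing, then exposed to compound for 72 h. MTS was added, followed by 4 h at 37 °C, and absorbance was read. Nine serial 3.16-fold dilutions were tested, top 198 μM, in duplicate. MI% is the maximum inhibitory effect across the tested concentration range.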

NCI-H929 = experiment: Cytotoxicity against human NCI-H929 cells assessed as maximum cell growth inhibition incubated for 72 hrs by MTS assay relative to control; format: functional; how it was run: as §2
RPMI-8226 = experiment: Cytotoxicity against human RPMI-8226 cells assessed as cell death incubated for 72 hrs by MTS assay; format: functional; settings: read-out: LC50 (the source's name); how it was run: as §1
HL-60 [3] = experiment: Cytotoxicity against human HL-60 cells assessed as maximum cell growth inhibition incubated for 72 hrs by MTS assay relative to control; format: functional; how it was run: as §2
RL [4] = experiment: Cytotoxicity against human RL cells assessed as maximum cell growth inhibition incubated for 72 hrs by MTS assay relative to control; format: functional; how it was run: as §2
Leukemic stem cell = experiment: Cytotoxicity against human leukemic stem cells (Lin-/CD34+/CD38-/CD123+) in myeloid leukemia cell line KG-1a assessed as reduction in LSC population at >1 uM incubated for 72 hrs
[5] = Prodrug conversion in human RL cells assessed as fold increase in 3'-dATP level at 50 uM incubated for 2 hrs by LC-MS/MS analysis relative to 3'-Deoxyadenosine; format: ADME, cell-based
[6] = Cytotoxicity against human HS 445 cells assessed as maximum cell growth inhibition incubated for 72 hrs by MTS assay relative to control; format: functional; how it was run: as §2
KG-1 [7] = experiment: Cytotoxicity against human KG-1 cells assessed as cell death incubated for 72 hrs by MTS assay; format: functional; how it was run: as §1
RL [8] = experiment: Cytotoxicity against deoxynucleotidyl transferase-negative human RL cells assessed as cell death preincubated with adenosine deaminase inhibitor, EHNA for 5 mins followed by compound addition and […]; format: functional, cell-based
MOLT-4 [9] = experiment: Cytotoxicity against human MOLT-4 cells assessed as cell death incubated for 72 hrs by MTS assay; format: functional; settings: read-out: LC50 (the source's name); how it was run: as §1
CCRF-CEM [10] = experiment: Cytotoxicity against deoxynucleotidyl transferase-positive human CCRF-CEM cells assessed as cell death preincubated with adenosine deaminase inhibitor, EHNA for 5 mins followed by compound addition and […]; format: functional, cell-based
Z-138 [11] = experiment: Cytotoxicity against human Z138 cells assessed as cell death incubated for 72 hrs by MTS assay; format: functional; settings: read-out: LC50 (the source's name); how it was run: as §1
BXPC-3 [12] = experiment: Cytotoxicity against human BXPC-3 cells assessed as maximum cell growth inhibition incubated for 72 hrs by MTS assay relative to control; format: functional; how it was run: as §2
MCF7 [13] = experiment: Cytotoxicity against human MCF7 cells assessed as maximum cell growth inhibition incubated for 72 hrs by MTS assay relative to control; format: functional; how it was run: as §2
[14] = Metabolic stability in pooled cryopreserved human hepatocytes assessed as half life at 1 uM incubated for 60 mins by HPLC-MS/MS analysis; format: ADME, cell-based, Hepatocyte
How it was run: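 Pooled cryopreserved human hepatocytes were thawed, washed and resuspended in Krebs–Henseleit buffer, pH 7.3. Compound was added at 1 μM final and incubated 0 and 60 min at 37 °C/5% CO2. Reactions were stopped with acetonitrile, centrifuged, and the supernatant analysed by HPLC-MS/MS.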

Jurkat [15] = experiment: Cytotoxicity against human Jurkat cells assessed as maximum cell growth inhibition incubated for 72 hrs by MTS assay relative to control; format: functional; how it was run: as §2
HT-29 = experiment: Cytotoxicity against human HT-29 cells assessed as maximum cell growth inhibition incubated for 72 hrs by MTS assay relative to control; format: functional; how it was run: as §2
Z-138 [16] = experiment: Cytotoxicity against human Z138 cells assessed as maximum cell growth inhibition incubated for 72 hrs by MTS assay relative to control; format: functional; how it was run: as §2
MCF7 [17] = experiment: Cytotoxicity against human MCF7 cells assessed as cell death incubated for 72 hrs by MTS assay; format: functional; settings: read-out: LC50 (the source's name); how it was run: as §1
RL [18] = experiment: Potency index, ratio of 3'-Deoxyadenosine LC50 to test compound LC50 for cytotoxicity against human RL cells assessed as cell death incubated for 72 hrs by MTS assay; format: functional
CCRF-CEM [19] = experiment: Potency index, ratio of 3'-Deoxyadenosine LC50 to test compound LC50 for cytotoxicity against human CCRF-CEM cells assessed as cell death incubated for 72 hrs by MTS assay; format: functional
CCRF-CEM [20] = experiment: Cytotoxicity against human CCRF-CEM cells assessed as cell death incubated for 72 hrs by MTS assay; format: functional; settings: read-out: LC50 (the source's name); how it was run: as §1
K562 [21] = experiment: Cytotoxicity against human K562 cells assessed as cell death incubated for 72 hrs by MTS assay; format: functional; settings: read-out: LC50 (the source's name); how it was run: as §1
HL-60 [22] = experiment: Cytotoxicity against human HL-60 cells assessed as cell death incubated for 72 hrs by MTS assay; format: functional; settings: read-out: LC50 (the source's name); how it was run: as §1
MV4-11 [23] = experiment: Cytotoxicity against human MV4-11 cells assessed as cell death incubated for 72 hrs by MTS assay; format: functional; settings: read-out: LC50 (the source's name); how it was run: as §1
CCRF-CEM [24] = experiment: Cytotoxicity against human CCRF-CEM cells assessed as maximum cell growth inhibition incubated for 72 hrs by MTS assay relative to control; format: functional; how it was run: as §2
THP-1 [25] = experiment: Cytotoxicity against human THP-1 cells assessed as maximum cell growth inhibition incubated for 72 hrs by MTS assay relative to control; format: functional; how it was run: as §2
MOLT-4 [26] = experiment: Cytotoxicity against human MOLT-4 cells assessed as maximum cell growth inhibition incubated for 72 hrs by MTS assay relative to control; format: functional; how it was run: as §2
HEL 92.1.7 = experiment: Cytotoxicity against human HEL 92.1.7 cells assessed as maximum cell growth inhibition incubated for 72 hrs by MTS assay relative to control; format: functional; how it was run: as §2
BXPC-3 [27] = experiment: Cytotoxicity against human BXPC-3 cells assessed as cell death incubated for 72 hrs by MTS assay; format: functional; settings: read-out: LC50 (the source's name); how it was run: as §1
THP-1 [28] = experiment: Cytotoxicity against human THP-1 cells assessed as cell death incubated for 72 hrs by MTS assay; format: functional; settings: read-out: LC50 (the source's name); how it was run: as §1
[29] = Prodrug conversion in human K562 cells assessed as fold increase in 3'-dATP level at 50 uM incubated for 2 hrs by LC-MS/MS analysis relative to 3'-Deoxyadenosine; format: ADME, cell-based; settings: k562, 2 h
KG-1 [30] = experiment: Cytotoxicity against human KG-1 cells assessed as maximum cell growth inhibition incubated for 72 hrs by MTS assay relative to control; format: functional; how it was run: as §2
SW-620 = experiment: Cytotoxicity against human SW620 cells assessed as maximum cell growth inhibition incubated for 72 hrs by MTS assay relative to control; format: functional; how it was run: as §2
MIA PaCa-2 [31] = experiment: Cytotoxicity against human MIA PaCa-2 cells assessed as maximum cell growth inhibition incubated for 72 hrs by MTS assay relative to control; format: functional; how it was run: as §2
K562 [32] = experiment: Cytotoxicity against human K562 cells assessed as maximum cell growth inhibition incubated for 72 hrs by MTS assay relative to control; format: functional; how it was run: as §2
RL [33] = experiment: Cytotoxicity against deoxynucleotidyl transferase-negative human RL cells assessed as cell death preincubated with adenosine kinase inhibitor, A-134974 for 5 mins followed by compound addition and […]; format: functional, cell-based
MIA PaCa-2 [34] = experiment: Cytotoxicity against human MIA PaCa-2 cells assessed as cell death incubated for 72 hrs by MTS assay; format: functional; settings: read-out: LC50 (the source's name); how it was run: as §1

## C[C@@H](NP(=O)(OC[C@@H]1C[C@@H](O)[C@H](n2cnc3c(N)ncnc32)O1)Oc1cccc2ccccc12)C(=O)OCc1ccccc1 (stereo partly specified)
HepG2
  CC50: 11.5 µM
Jurkat [1]
  CC50: 0.9 µM
MV4-11 [2]
  Imax: 99%
NCI-H929
  Imax: 99%
RPMI-8226
  CC50: 19 µM
HL-60 [3]
  Imax: 100%
RL [4]
  Imax: 96%
Leukemic stem cell
  Activity: inactive
[5]
  fold change (FC): 3
[6]
  Imax: 96%
KG-1 [7]
  LC50: 11.03 µM
RL [8]
  Activity: Active
MOLT-4 [9]
  CC50: 0.32 µM
CCRF-CEM [10]
  Activity: Active
Z-138 [11]
  CC50: 6.32 µM
BXPC-3 [12]
  Imax: 90%
MCF7 [13]
  Imax: 99%
[14]
  half-life at 1 µM: 43.4 min
Jurkat [15]
  Imax: 100%
HT-29
  Imax: 98%
Z-138 [16]
  Imax: 100%
MCF7 [17]
  CC50: 1.39 µM
RL [18]
  RatioLC50: 3
CCRF-CEM [19]
  RatioLC50: 3
CCRF-CEM [20]
  CC50: 1.17 µM
K562 [21]
  CC50: 4.93 µM
HL-60 [22]
  CC50: 6.37 µM
MV4-11 [23]
  CC50: 1.48 µM
CCRF-CEM [24]
  Imax: 100%
THP-1 [25]
  Imax: 99%
MOLT-4 [26]
  Imax: 100%
HEL 92.1.7
  Imax: 98%
BXPC-3 [27]
  CC50: 74 µM
THP-1 [28]
  CC50: 46.5 µM
[29]
  fold change (FC): 3
KG-1 [30]
  Imax: 100%
SW-620
  Imax: 93%
MIA PaCa-2 [31]
  Imax: 98%
K562 [32]
  Imax: 97%
RL [33]
  Activity: Active
MIA PaCa-2 [34]
  CC50: 3.73 µM
